Data set [1] has as its system canine model of paroxysmal AF. To be noted: basic pacing cycle length of 200 ms; cited from earlier work.
The test system of data set [2] is persistent AF canine model. As to the kind of experiment: Proarrhythmic risk. Type of data set: in vivo, beagle dogs. The note with it: 3 mg/kg i.v.; for peak increment of STVQT: at 3 h (dronedarone), 9 h (poyendarone), 1 h (amiodarone), n = 4.
Data set [3] deals with persistent AF canine model. As to the kind of experiment: Anti-atrial fibrillatory effect in persistent AF canine model. Format: in vivo, beagle dogs.
The target in data set [4] is T1, CYP3A4 (Homo sapiens, UniProt P08684). As to the kind of experiment: Mechanism-based inactivation of CYP3A4, rivaroxaban as probe substrate. Type of data set: biochemical. Summed up: (§1)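 Two-step inactivation assay. Recombinant CYP3A4 or CYP3A5 (20 pmol/mL) pre-incubated at 37 °C with test compound (0–20 μmol/L) and NADPH system in potassium phosphate buffer. At set times, aliquots diluted 20-fold into rivaroxaban plus NADPH regenerating system and incubated 2 h. ACN quench; rivaroxaban morpholinone product measured by LC–MS/MS. kobs from log % activity versus time; kinact and KI from kobs versus concentration; n = 3, mean ± SEM.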

A short description of data set [5]: Aqueous kinetic solubility. Format: physicochemical. To be noted: universal aqueous buffer, pH 7.4. Summed up: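 Kinetic solubility: test compound from 10 mmol/L DMSO stock diluted into universal aqueous buffer, pH 7.4 (1% DMSO, v/v), then sonicated. Run in 3 filter-plate wells, agitated 24 h at 250 rpm at room temperature and filtered. Filtrate brought to 80:20 buffer/ACN. Solubility estimated from UV absorbance at 300 nm.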

The target in data set [6] is T2, CYP2J2 (Homo sapiens, UniProt P51589).
T2 sequence (P51589 1-502): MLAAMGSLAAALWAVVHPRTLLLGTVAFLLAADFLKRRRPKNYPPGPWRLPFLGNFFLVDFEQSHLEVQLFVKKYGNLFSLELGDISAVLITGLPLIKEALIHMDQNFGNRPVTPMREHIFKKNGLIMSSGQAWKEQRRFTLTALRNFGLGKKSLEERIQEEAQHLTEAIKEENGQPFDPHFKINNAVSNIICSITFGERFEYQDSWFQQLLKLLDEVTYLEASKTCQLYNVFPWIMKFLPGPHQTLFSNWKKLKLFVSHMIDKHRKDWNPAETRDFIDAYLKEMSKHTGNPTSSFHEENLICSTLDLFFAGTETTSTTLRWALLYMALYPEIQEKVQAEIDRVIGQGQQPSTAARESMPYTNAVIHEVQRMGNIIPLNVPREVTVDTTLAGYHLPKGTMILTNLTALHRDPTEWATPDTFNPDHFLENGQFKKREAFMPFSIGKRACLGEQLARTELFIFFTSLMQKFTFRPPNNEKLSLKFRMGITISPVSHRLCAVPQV
As to the kind of experiment: in vitro. Format: biochemical.

Data set [7] addresses T2, CYP2J2. Type of data set: biochemical. To be noted: co-incubation 2 h with NADPH.
Data set [8] addresses T3, CYP3A5 (Homo sapiens, UniProt P20815). As to the kind of experiment: Mechanism-based inactivation of CYP3A5, rivaroxaban as probe substrate. Format: biochemical. Summed up:
as §1

Data set [9] deals with T3, CYP3A5. As to the kind of experiment: Metabolic stability, substrate depletion, rCYP3A5. Format: in vitro ADME. Summed up:
(§2)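 Substrate depletion. Test compound at 1 μmol/L incubated with NADPH generating system (NADP+, glucose 6-phosphate, glucose-6-phosphate dehydrogenase) and one enzyme source: human liver microsomes 0.5 mg/mL, rCYP3A4 10 pmol/mL or rCYP3A5 10 pmol/mL. Aliquots at set times quenched in ice-cold ACN with internal standard; parent measured by LC–MS/MS. Percent remaining versus time fitted to one-phase decay for CLint.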

Data set [10] addresses T2, CYP2J2. Type of data set: biochemical. To be noted: CYP2J2-mediated astemizole O-desmethylation.
In data set [11] the target is human CaV1.2 α1C cardiac isoform (Homo sapiens, UniProt Q13936). As to the kind of experiment: Whole-cell patch clamp, CaV1.2 peak current in transfected HEK293FT cells. Format: cell-based.
In another data set the target is hKV11.1 (hERG) channel (Homo sapiens, UniProt Q12809). As to the kind of experiment: Whole-cell patch clamp, KV11.1 tail current in transfected HEK293FT cells. Format: cell-based. Put shortly: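 HEK293FT cells grown in DMEM with 10% FBS at 37 °C, 5% CO2. Co-transfected with human KV11.1 and KCNE1 plasmids, then plated on poly-D-lysine coverslips. Test compound applied at 10 nmol/L–1 μmol/L under whole-cell voltage clamp: 1 kHz filter, >70% series-resistance compensation, P/4 leak subtraction. Pulses of 2.5 s from −80 to 20 mV; tail current recorded at −60 mV. IC50 from variable-slope log(inhibitor)–response fit.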

The nature of data set [12]: Metabolic stability, substrate depletion, HLM. To be noted: human, human liver microsomes. Type of data set: in vitro ADME. Put shortly:
as §2
Background: Liver microsomes are a subcellular fraction often used to study metabolism.

The target of data set [13] is T1, CYP3A4. As to the kind of experiment: Metabolic stability, substrate depletion, rCYP3A4. Type of data set: in vitro ADME. Put shortly: as §2
A further data set concerns hiPSC-CMs. As to the kind of experiment: BTB variability in hiPSC-CMs. Format: cell-based, human. The note with it: hiPSC-CM, 1 μmol/L. Put shortly:
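Cardiomyocytes from hiPSC made by viral-free reprogramming of human foreskin fibroblasts. Exposed to test compound (0–10 μmol/L); MEA field potentials recorded 5 min at baseline and 5 min after dosing. Successive RR intervals plotted as Poincaré plots, giving SD1 (STVRR) and SD2 (LTVRR). One experiment in triplicate, mean ± SEM; groups compared with control by one-way ANOVA and Dunnett's test.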

The next data set relates to H9c2 cells. As to the kind of experiment: Concurrent cytotoxicity and ATP depletion. To be noted: 6 h. Type of data set: cell-based, rat.
Data set [14] has as its target T2, CYP2J2. As to the kind of experiment: in vitro. Type of data set: in vitro ADME.
For the next data set, the target named is human NaV1.5 channel (Homo sapiens, UniProt Q14524). As to the kind of experiment: Whole-cell patch clamp, NaV1.5 peak current in transfected HEK293FT cells. Type of data set: cell-based. Summed up: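 HEK293FT cells grown in DMEM with 10% FBS at 37 °C, 5% CO2. Co-transfected with human NaV1.5 and β1-subunit plasmids; replated on coated coverslips 24 h before recording. Peak INa measured by whole-cell voltage clamp with test compound at 1–10 μmol/L: 5–6 kHz filter, >70% series-resistance compensation, P/4 leak subtraction. IC50 from variable-slope log(inhibitor)–response fit.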
A general note: The patch-clamp technique gives a direct electrical read-out from membranes.

A short description of data set [15]: Effective permeability by PAMPA. Type of data set: physicochemical. The note with it: pH 7.4. For orientation: The PAMPA barrier holds no transporters, so it reflects passive diffusion.
The mark [16] stands for this setting: hydrochloride 3 mg/kg i.v., conscious dogs.

The values that follow come from PMC9532722 (Acta Pharmaceutica Sinica. B, 2022).

Converted amounts (≈) assume the structure as drawn. “And” between values parts separate entries of the source, which are not always exact repeats. Equal values may be shown once. Read-outs that look alike come from different tables or passages of the source.

T1 sequence (P08684 whole entry): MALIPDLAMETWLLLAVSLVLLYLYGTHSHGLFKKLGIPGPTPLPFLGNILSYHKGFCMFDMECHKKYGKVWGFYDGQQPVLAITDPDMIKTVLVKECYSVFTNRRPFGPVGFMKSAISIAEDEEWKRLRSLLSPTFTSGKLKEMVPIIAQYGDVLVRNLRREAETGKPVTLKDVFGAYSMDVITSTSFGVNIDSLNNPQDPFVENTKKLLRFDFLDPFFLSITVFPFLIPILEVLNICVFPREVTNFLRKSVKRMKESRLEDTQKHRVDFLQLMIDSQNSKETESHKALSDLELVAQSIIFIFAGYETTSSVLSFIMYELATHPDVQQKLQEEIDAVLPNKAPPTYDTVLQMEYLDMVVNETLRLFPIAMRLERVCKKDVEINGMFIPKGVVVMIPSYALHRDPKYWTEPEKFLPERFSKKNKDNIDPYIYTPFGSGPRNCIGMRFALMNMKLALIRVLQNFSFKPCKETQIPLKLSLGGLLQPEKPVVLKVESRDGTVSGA
T3 sequence (P20815 whole entry): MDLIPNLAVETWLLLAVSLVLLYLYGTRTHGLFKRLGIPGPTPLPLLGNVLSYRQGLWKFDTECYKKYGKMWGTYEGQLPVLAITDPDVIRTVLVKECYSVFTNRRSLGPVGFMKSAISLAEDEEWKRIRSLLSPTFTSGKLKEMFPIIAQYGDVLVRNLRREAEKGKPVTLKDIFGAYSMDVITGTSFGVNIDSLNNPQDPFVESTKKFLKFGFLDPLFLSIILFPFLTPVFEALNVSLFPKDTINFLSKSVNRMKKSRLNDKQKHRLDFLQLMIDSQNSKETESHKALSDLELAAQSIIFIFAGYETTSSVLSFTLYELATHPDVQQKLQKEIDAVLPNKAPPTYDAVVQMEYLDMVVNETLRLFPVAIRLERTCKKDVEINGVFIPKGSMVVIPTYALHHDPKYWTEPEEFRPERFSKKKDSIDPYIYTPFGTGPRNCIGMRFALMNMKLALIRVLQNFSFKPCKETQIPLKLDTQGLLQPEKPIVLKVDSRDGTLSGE
human CaV1.2 α1C cardiac isoform, sequence (Q13936 17-2221): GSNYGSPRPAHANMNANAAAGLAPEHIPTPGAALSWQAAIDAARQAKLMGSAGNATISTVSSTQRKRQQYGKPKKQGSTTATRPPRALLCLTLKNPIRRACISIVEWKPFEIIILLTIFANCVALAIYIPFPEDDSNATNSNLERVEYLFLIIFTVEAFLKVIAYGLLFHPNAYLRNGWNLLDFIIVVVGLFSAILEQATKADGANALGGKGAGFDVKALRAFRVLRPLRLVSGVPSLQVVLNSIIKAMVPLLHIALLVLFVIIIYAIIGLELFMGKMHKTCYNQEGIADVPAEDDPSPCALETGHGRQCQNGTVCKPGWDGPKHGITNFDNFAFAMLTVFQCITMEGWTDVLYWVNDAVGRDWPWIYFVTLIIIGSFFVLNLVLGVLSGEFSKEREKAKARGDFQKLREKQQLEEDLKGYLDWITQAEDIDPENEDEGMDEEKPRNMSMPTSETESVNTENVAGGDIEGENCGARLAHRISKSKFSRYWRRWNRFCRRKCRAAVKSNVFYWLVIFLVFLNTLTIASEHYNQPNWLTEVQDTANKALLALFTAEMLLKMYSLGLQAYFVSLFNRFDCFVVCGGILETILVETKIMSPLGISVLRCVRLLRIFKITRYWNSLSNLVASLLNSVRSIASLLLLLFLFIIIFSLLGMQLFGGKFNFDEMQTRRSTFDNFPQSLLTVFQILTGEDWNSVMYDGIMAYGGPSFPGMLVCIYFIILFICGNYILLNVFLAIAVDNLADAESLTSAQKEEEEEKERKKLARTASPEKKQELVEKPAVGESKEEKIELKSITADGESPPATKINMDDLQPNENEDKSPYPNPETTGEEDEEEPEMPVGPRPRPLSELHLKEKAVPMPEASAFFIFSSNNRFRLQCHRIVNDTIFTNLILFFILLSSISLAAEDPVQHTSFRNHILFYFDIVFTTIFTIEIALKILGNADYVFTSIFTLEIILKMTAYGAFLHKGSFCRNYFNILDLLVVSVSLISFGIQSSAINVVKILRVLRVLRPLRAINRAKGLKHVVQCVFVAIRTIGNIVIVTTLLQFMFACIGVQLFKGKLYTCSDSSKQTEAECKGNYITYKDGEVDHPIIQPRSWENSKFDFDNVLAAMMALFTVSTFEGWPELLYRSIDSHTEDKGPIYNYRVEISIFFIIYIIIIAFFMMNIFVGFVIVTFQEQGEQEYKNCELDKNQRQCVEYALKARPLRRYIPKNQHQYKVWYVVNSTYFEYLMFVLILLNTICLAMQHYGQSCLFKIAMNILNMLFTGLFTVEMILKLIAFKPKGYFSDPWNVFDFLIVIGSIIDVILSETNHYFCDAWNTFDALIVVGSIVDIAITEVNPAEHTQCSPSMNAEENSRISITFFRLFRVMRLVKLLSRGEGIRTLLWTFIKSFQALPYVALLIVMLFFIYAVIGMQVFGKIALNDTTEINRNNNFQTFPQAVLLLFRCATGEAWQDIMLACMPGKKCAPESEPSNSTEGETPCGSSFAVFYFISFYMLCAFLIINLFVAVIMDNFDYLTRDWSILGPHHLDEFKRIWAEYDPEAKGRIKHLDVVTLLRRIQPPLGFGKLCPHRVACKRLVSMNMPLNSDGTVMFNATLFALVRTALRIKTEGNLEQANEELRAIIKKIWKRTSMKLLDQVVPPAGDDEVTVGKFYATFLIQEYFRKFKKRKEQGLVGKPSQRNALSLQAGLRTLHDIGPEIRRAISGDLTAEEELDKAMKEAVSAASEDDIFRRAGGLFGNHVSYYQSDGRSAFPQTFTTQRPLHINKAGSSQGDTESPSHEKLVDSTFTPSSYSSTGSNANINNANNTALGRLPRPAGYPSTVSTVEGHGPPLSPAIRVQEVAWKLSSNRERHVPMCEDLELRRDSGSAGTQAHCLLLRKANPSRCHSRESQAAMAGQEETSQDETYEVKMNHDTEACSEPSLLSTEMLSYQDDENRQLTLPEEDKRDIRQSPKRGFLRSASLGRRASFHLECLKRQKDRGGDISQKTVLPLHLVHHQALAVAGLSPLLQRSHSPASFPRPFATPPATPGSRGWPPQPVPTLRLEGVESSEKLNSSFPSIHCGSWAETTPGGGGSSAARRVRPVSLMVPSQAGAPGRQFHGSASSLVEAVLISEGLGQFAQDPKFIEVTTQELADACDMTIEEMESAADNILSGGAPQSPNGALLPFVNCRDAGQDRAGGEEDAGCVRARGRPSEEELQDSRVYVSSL
human CaV1.2 α1C cardiac isoform, sequence (Q08289 whole entry partner, canonical isoform): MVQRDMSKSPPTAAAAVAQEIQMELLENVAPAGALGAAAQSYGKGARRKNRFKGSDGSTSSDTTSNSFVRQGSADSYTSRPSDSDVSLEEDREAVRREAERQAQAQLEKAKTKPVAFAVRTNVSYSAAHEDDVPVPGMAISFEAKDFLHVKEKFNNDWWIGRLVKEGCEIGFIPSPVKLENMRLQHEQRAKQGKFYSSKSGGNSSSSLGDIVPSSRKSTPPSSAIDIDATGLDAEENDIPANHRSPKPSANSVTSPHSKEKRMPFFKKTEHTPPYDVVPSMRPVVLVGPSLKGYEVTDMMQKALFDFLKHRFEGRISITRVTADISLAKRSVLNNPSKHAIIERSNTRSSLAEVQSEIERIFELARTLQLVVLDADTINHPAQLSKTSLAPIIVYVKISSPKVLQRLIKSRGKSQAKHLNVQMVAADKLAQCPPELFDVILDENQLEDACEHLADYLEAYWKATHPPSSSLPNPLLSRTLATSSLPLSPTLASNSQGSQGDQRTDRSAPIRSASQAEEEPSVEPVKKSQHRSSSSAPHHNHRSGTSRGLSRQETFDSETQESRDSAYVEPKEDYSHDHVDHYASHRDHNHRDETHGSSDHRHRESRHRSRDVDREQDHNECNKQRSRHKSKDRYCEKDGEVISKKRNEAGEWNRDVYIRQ
human CaV1.2 α1C cardiac isoform, sequence (P54289 25-1103 partner): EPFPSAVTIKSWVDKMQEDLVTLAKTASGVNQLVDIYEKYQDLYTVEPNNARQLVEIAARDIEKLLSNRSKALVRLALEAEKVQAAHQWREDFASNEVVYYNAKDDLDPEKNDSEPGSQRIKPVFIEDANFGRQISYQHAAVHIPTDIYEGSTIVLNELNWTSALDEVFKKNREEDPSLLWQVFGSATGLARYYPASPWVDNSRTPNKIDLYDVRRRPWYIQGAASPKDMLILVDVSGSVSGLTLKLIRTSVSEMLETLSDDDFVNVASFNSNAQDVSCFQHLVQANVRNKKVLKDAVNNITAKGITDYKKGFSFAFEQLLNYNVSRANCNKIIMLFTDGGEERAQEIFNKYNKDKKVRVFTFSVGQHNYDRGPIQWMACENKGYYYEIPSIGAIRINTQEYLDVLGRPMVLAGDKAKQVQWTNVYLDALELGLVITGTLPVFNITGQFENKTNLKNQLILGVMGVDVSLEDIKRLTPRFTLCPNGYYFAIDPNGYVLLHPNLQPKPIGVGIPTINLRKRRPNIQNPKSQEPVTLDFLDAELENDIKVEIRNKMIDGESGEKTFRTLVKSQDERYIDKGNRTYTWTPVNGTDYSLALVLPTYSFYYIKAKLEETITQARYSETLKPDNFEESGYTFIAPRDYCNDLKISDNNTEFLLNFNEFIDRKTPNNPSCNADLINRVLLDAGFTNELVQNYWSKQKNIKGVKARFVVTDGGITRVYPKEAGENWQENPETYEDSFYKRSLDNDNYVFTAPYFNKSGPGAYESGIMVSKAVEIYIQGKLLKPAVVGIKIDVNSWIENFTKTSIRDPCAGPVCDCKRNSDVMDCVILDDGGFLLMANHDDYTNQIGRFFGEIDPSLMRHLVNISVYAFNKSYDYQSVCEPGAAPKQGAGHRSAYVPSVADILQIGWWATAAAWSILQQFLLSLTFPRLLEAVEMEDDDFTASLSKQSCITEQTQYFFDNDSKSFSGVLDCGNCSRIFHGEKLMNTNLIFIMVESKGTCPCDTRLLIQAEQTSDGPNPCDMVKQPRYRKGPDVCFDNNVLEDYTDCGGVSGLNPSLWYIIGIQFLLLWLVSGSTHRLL

As for `CCCCc1oc2ccccc2c1C(=O)c1cc(I)c(OCCN(CC)CC)c(I)c1` [Amiodarone], in data set [1], the “atrial effective refractory period prolongation” value was -3 ms and the “inter-atrial conduction time prolongation” value is on record as “+1 ms”. Also, the “peak increment of STVQT” value in data set [2] was determined as 1.05 ± 0.41 ms. For the same molecule, the “spontaneous AF recurrence, time after the termination of AF” value in [3] (hydrochloride 3 mg/kg i.v., animal #1) stood at 5.2 h. Further, the “time of AF termination after the start of administration (individual animals)” value in [3] (setting [16]) is 7.7 h and 5.9 h.

With `CCCCc1oc2ccc(NS(C)(=O)=O)cc2c1C(=O)c1ccc(OCCCN(CCCC)CCCC)cc1` [Dronedarone], the “atrial effective refractory period prolongation” value in [1] was “+4 ms”. Also, in [1], the “inter-atrial conduction time prolongation” value was “+13 ms”. Also, the kinact/KI (commonly the maximal inactivation rate divided by the concentration that gives half of it) on CYP3A4 [4] came out at 8.42e-05 M⁻¹ s⁻¹; on CYP3A4 [4] (as printed in text), 83.3 M⁻¹ s⁻¹; on CYP2J2 [6] (CYP2J2, rivaroxaban substrate), 7.85e-05 M⁻¹ s⁻¹; at CYP3A5 [8] (CYP3A5, rivaroxaban substrate) it was 0.000121 M⁻¹ s⁻¹; on CYP2J2 [10], 8300 M⁻¹ s⁻¹. In addition, the KI on CYP3A4 [4] (mean ± SEM) was found to be 5.3 ± 2.95 µM; on CYP2J2 [6] (CYP2J2, rivaroxaban substrate, mean ± SEM) it was 8.47 ± 3.96 µM; on CYP3A5 [8] (CYP3A5, rivaroxaban substrate, mean ± SEM), 4.44 ± 1.76 µM. For the same molecule, in data set [5], the solubility (in general, the dissolved amount per volume that the medium holds) at 24 h was determined as 3.22 ± 0.34 µg/mL (≈ 5.78 µM). Besides, the inactivation rate constant (kinact) (commonly the rate constant of inactivation at saturating inhibitor) is 0.000667 s⁻¹ at CYP2J2 [6] (human) and 0.000538 s⁻¹ on CYP3A5 [8] (human, recombinant CYP3A5 (rCYP3A5), probe rivaroxaban). The “MBI of CYP2J2-mediated rivaroxaban hydroxylation (in words)” value at CYP2J2 [6] (rivaroxaban as probe substrate) is reported as “potently inactivated”. The “inhibition of CYP2J2-mediated AA metabolism to EETs (in words)” value at CYP2J2 [7] is on record as “inhibits CYP2J2-mediated AA metabolism in a concentration-dependent manner”. Also, the half-life – broadly, how long it takes for the measured level to halve – at 1 μmol/L stood at 12.2 min on CYP3A5 [9] (human, recombinant CYP3A5 (rCYP3A5)); 10.4 min in data set [12]; 8.05 min at CYP3A4 [13] (human, recombinant CYP3A4 (rCYP3A4)); 3.95 min at CYP2J2 [14] (human, recombinant enzyme). Moreover, the figures for the “Intrinsic clearance, CLint” value at CYP3A5 [9] (rCYP3A5), at CYP3A4 [13] (rCYP3A4) and at CYP2J2 [14] (rCYP2J2) were 0.57 µL/min/pmol, 0.86 µL/min/pmol and 0.88 µL/min/pmol, respectively. Also, the 50% inhibitory concentration (IC50) (usually the concentration at which inhibition is half-maximal) in data set [11] was 1.96 µM; against hKV11.1 (hERG) channel it was 0.16 µM; against human NaV1.5 channel it was 3.41 µM. In addition, the intrinsic clearance (microsomal CLint) (commonly the capacity of the preparation to metabolise the compound, expressed as a volume cleared per time) at 1 μmol/L in data set [12] was determined as 13.3 µL/min/mg. The “long-term variability (LTVRR), fold compared to poyendarone” value in the data set with hiPSC-CMs worked out at 3 fold. Moreover, in the data set with hiPSC-CMs, the “short-term variability (STVRR), fold compared to poyendarone” value came out at 4 fold. Besides, the “fold higher cytotoxicity than poyendarone” value in the data set on H9c2 cells is given as 22 fold. The “fold more potent decrease of intracellular ATP than poyendarone” value with H9c2 cells turned out to be 13 fold. Also, in [2], the “period after administration with increased STVQT” value is 0.5 to 12 h. Moreover, in [2] (throughout observation period), the “STVQT relative to the critical border for early afterdepolarization” value was “intermittently elevated STVQT”. Further, the “peak increment of STVQT” value in data set [2] is 3.06 ± 0.80 ms. Also, the “animals in which persistent AF was terminated” value in [3] (hydrochloride 3 mg/kg i.v. over 30 s, conscious dogs, 21 h observation) was 2 out of 4. Also, in [3] (setting [16]), the “time of AF termination after the start of administration (individual animals)” value is 5.2 h and 10.6 h. For the same molecule, the Papp (in general, the rate of passage across a membrane or cell layer, normalised by area and donor concentration) at 16 h in data set [15] turned out to be 3.46 ×10⁻⁶ cm/s.
